Molecules are shown by their SMILES. Converted amounts (≈) assume the structure as drawn.

Data set [1] has as its system Rattus norvegicus. The data set can be described thus: Antiinflammatory activity in Wistar albino rat assessed as inhibition of carrageenan-induced paw edema at 20 mg/kg, po administered 30 mins before carrageenan challenge measured after 3 hrs relative to ibuprofen. Format: functional. In outline:
(§1)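 Wistar albino rats (180–200 g), either sex, randomized into groups of six. Dosed 20 mg/kg p.o.; controls received 0.5% CMC. 30 min later, 0.1 mL 0.1% carrageenan in sterile 0.9% NaCl injected subplantar into the right hind paw. Paw volume read by plethysmometer at 2 and 3 h. Expressed as % inhibition, mean ± SEM, ANOVA with post hoc test.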

The test system of a further data set is Staphylococcus aureus. In words: Antibacterial activity against Staphylococcus aureus ATCC 29737 by turbidity method. The format is functional.
A further data set concerns Rhizopus arrhizus. The data set can be described thus: Antifungal activity against Rhizopus oryzae NRRL 21498. Format: functional. In short, it runs like this: (§2)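 Antifungal screen against R. oryza NRRL-21498 and P. citrum NCIM-768 with fluconazole as reference. Compounds that inhibited growth of one or more organisms were taken forward to MIC determination, reported in µg/mL.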

Data set [2] deals with Rattus norvegicus. In words: Antiinflammatory activity in Wistar albino rat assessed as inhibition of carrageenan-induced paw edema at 20 mg/kg, po administered 30 mins before carrageenan challenge measured after 2 hrs relative to ibuprofen. The format is functional. In outline: as §1
The next data set has as its system Penicillium citrinum. The data set can be described thus: Antifungal activity against Penicillium citrinum NCIM 768. Format: functional. In short, it runs like this:
as §2

A further data set relates to Escherichia coli. The data set can be described thus: Antibacterial activity against Escherichia coli ATCC 8739 by turbidity method. Format: functional.
The subject of data set [3] is Rattus norvegicus. The data set can be described thus: Gastrointestinal toxicity in Albino rat assessed as severity index at 60 mg/kg, po after 17 hrs relative to control. The format is organism-based. As to conditions: in vivo. Also noted: dose 60 mg/kg, route oral. In short, it runs like this: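 Rats fasted 24 h (water allowed), then dosed orally at 60 mg/kg as a suspension in 1% methyl cellulose; controls received vehicle alone. Normal diet for 17 h after dosing. Stomach mucosa examined under a magnifying glass and scored: 0.5 redness, 1.0 spot ulcers, 1.5 haemorrhagic streaks, 2.0 ulcers >3 but <5, 3.0 ulcers >5. Severity index is the group mean score minus the control mean. Data are mean ± S.E.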

Another data set concerns Mus musculus. In words: Analgesic activity in Swiss albino mouse assessed as protection against acetic acid-induced writhing at 20 mg/kg, po administered 1 hr before acetic acid challenge measured for 5 to 15 mins. Format: functional. In short, it runs like this: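 Swiss albino mice (25–30 g), either sex, groups of six, habituated individually 30 min in test cage. Test agents 20 mg/kg suspended in 1.0% CMC given orally; controls received CMC only. 1 h later, 0.10 mL 1% aqueous acetic acid injected i.p. to induce writhing. Data are mean ± S.E., one-way ANOVA with post hoc test.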

In data set [4] the test system is Rattus norvegicus. The data set can be described thus: Effect on lipid peroxidation in Albino rat gastric mucosa assessed as malondialdehyde level per mg of protein at 60 mg/kg, po after 17 hrs relative to ibuprofen. Format: ADME, organism-based. Also noted: dose 60 mg/kg, route oral. As to conditions: in vivo. In outline:
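Lipid peroxidation measured by the Ohkawa thiobarbituric acid–MDA colorimetric method. Tubes were heated 30 min at 80 °C in a shaking water bath, chilled 10 min in ice water, and centrifuged at 3000 rpm for 15 min. Supernatant absorbance was read at 540 nm against a blank. Results are nmol MDA/mg protein, mean ± S.E.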

As for `COc1ccc(-c2cc(=O)c3cc(CCl)ccc3o2)cc1OC`, the values for the inhibition in vivo at 20 mg/kg in the data set with Rattus norvegicus [1] and in the data set on Rattus norvegicus [2] were 49.4% and 33.3%, respectively. Moreover, the MIC is 10 µg/mL (≈ 30.2 µM) against Staphylococcus aureus, 10 µg/mL (≈ 30.2 µM) against Rhizopus arrhizus, above 100 µg/mL against Penicillium citrinum and 50 µg/mL (≈ 151 µM) in the data set on Escherichia coli.

For the molecule `COc1ccc(-c2cc(=O)c3cc(CN4CCNCC4)ccc3o2)cc1OC`, the Activity with Rattus norvegicus [3] was 0.4; in the data set with Mus musculus, 45.38%; in the data set with Rattus norvegicus [4], 0.525 nmol. Moreover, the inhibition in vivo at 20 mg/kg came to 72.2% in the data set with Rattus norvegicus [1] and 54% in the data set on Rattus norvegicus [2]. The minimal inhibitory concentration (MIC) worked out at 25 µg/mL (≈ 65.7 µM) against Staphylococcus aureus, 25 µg/mL (≈ 65.7 µM) in the data set with Rhizopus arrhizus, 50 µg/mL (≈ 131 µM) with Penicillium citrinum and 10 µg/mL (≈ 26.3 µM) in the data set with Escherichia coli.

For `COc1ccc(-c2cc(=O)c3cc(CCl)ccc3o2)cc1`, the inhibition in vivo at 20 mg/kg was determined as 38.7% with Rattus norvegicus [1] and 32.2% in the data set on Rattus norvegicus [2]. For the same molecule, the MIC was 10 µg/mL (≈ 33.3 µM) against Staphylococcus aureus, 10 µg/mL (≈ 33.3 µM) against Rhizopus arrhizus, above 100 µg/mL against Penicillium citrinum and 50 µg/mL (≈ 166 µM) in the data set with Escherichia coli.

Regarding `CCn1cc(C(=O)O)c(=O)c2cc(F)c(N3CCNCC3)cc21` [NORFLOXACIN], the MIC in the data set on Staphylococcus aureus and against Escherichia coli was 6.25 µg/mL (≈ 19.6 µM) each time.

Consider `NS(=O)(=O)c1ccc(NCc2ccc3oc(-c4ccccc4Cl)cc(=O)c3c2)cc1`, for which the results for the inhibition in vivo at 20 mg/kg with Rattus norvegicus [1] and with Rattus norvegicus [2] were 58.2% and 32.2%, respectively. Besides, the minimum inhibitory concentration (MIC) with Staphylococcus aureus is 50 µg/mL (≈ 113 µM); against Rhizopus arrhizus, above 100 µg/mL; against Penicillium citrinum, 25 µg/mL (≈ 56.7 µM); against Escherichia coli, 50 µg/mL (≈ 113 µM).

Consider `COc1ccc(-c2cc(=O)c3cc(CN4CCOCC4)ccc3o2)cc1`, for which the Activity was found to be 0.2 in the data set with Rattus norvegicus [3], 50.8% in the data set on Mus musculus and 0.526 nmol with Rattus norvegicus [4]. Besides, the inhibition in vivo at 20 mg/kg in the data set with Rattus norvegicus [1] stood at 75.3%; with Rattus norvegicus [2], 62.7%. Moreover, the minimal inhibitory concentration (MIC) against Staphylococcus aureus, against Rhizopus arrhizus, in the data set with Penicillium citrinum and in the data set with Escherichia coli was 10 µg/mL (≈ 28.5 µM) in each case.

With `O=c1cc(-c2ccccc2Cl)oc2ccc(CN3CCNCC3)cc12`, the values for the Activity with Rattus norvegicus [3], in the data set with Mus musculus and in the data set on Rattus norvegicus [4] were 0.3, 48.39% and 0.403 nmol, respectively. In addition, the inhibition in vivo at 20 mg/kg in the data set with Rattus norvegicus [1] was determined as 73.9%; in the data set on Rattus norvegicus [2], 56%. Besides, the MIC is above 100 µg/mL against Staphylococcus aureus, 50 µg/mL (≈ 141 µM) in the data set with Rhizopus arrhizus, 50 µg/mL (≈ 141 µM) against Penicillium citrinum and above 100 µg/mL against Escherichia coli.

For the molecule `COc1ccc(-c2cc(=O)c3cc(CNc4ccc(C)cc4)ccc3o2)cc1`, the inhibition in vivo at 20 mg/kg in the data set on Rattus norvegicus [1] was determined as 51%; in the data set on Rattus norvegicus [2], 18.7%. The MIC is 50 µg/mL (≈ 135 µM) against Staphylococcus aureus, 50 µg/mL (≈ 135 µM) against Rhizopus arrhizus, above 100 µg/mL against Penicillium citrinum and 50 µg/mL (≈ 135 µM) against Escherichia coli.

`CC(C)Cc1ccc(C(C)C(=O)O)cc1` (stereo unspecified) [IBUPROFEN]: the Activity with Rattus norvegicus [3] amounted to 0.9; in the data set on Mus musculus, 65.06%.

`CN(C)Cc1ccc2oc(-c3ccccc3Cl)cc(=O)c2c1`: the inhibition in vivo at 20 mg/kg in the data set with Rattus norvegicus [1] was found to be 54.3%; with Rattus norvegicus [2], 36.2%. For the same molecule, the minimum inhibitory concentration (MIC) with Staphylococcus aureus is above 100 µg/mL; in the data set on Rhizopus arrhizus, above 100 µg/mL; in the data set on Penicillium citrinum, above 100 µg/mL; with Escherichia coli it was 50 µg/mL (≈ 159 µM).

`O=c1cc(-c2ccccc2Cl)oc2ccc(CN3CCOCC3)cc12`: the Activity in the data set on Rattus norvegicus [3] is on record as 0.1; with Mus musculus it was 54.81%; with Rattus norvegicus [4], 0.352 nmol. The inhibition in vivo at 20 mg/kg in the data set on Rattus norvegicus [1] is 82.5%; with Rattus norvegicus [2] it was 64.4%. Further, the MIC in the data set on Staphylococcus aureus is 50 µg/mL (≈ 141 µM); with Rhizopus arrhizus, 25 µg/mL (≈ 70.3 µM); in the data set on Penicillium citrinum, 25 µg/mL (≈ 70.3 µM); with Escherichia coli it was above 100 µg/mL.

Take `OC(Cn1cncn1)(Cn1cncn1)c1ccc(F)cc1F` [FLUCONAZOLE]: the MIC against Rhizopus arrhizus and against Penicillium citrinum was 6.25 µg/mL (≈ 20.4 µM) in each case.

As to `COc1ccc(-c2cc(=O)c3cc(CNc4ccc(S(N)(=O)=O)cc4)ccc3o2)cc1`, the inhibition in vivo at 20 mg/kg was determined as 60.5% in the data set with Rattus norvegicus [1] and 25.3% in the data set on Rattus norvegicus [2]. The minimum inhibitory concentration (MIC) against Staphylococcus aureus amounted to 25 µg/mL (≈ 57.3 µM); with Rhizopus arrhizus, 10 µg/mL (≈ 22.9 µM); against Penicillium citrinum it was 25 µg/mL (≈ 57.3 µM); in the data set with Escherichia coli, 50 µg/mL (≈ 115 µM).

For the molecule `COc1ccc(-c2cc(=O)c3cc(CNc4ccc(C)cc4)ccc3o2)cc1OC`, the results for the inhibition in vivo at 20 mg/kg in the data set with Rattus norvegicus [1] and in the data set with Rattus norvegicus [2] were 50.8% and 18.7%, respectively. The MIC with Staphylococcus aureus was found to be 25 µg/mL (≈ 62.3 µM); in the data set with Rhizopus arrhizus it was 25 µg/mL (≈ 62.3 µM); against Penicillium citrinum, 25 µg/mL (≈ 62.3 µM); in the data set on Escherichia coli it was 50 µg/mL (≈ 125 µM).

Consider `COc1ccc(-c2cc(=O)c3cc(CN4CCNCC4)ccc3o2)cc1`, for which the results for the Activity with Rattus norvegicus [3], with Mus musculus and in the data set with Rattus norvegicus [4] were 0.4, 40.36% and 0.599 nmol, respectively. In addition, the inhibition in vivo at 20 mg/kg in the data set with Rattus norvegicus [1] was 68.9%; with Rattus norvegicus [2], 39.5%. Further, the minimal inhibitory concentration (MIC) in the data set on Staphylococcus aureus is 50 µg/mL (≈ 143 µM); in the data set on Rhizopus arrhizus, 50 µg/mL (≈ 143 µM); against Penicillium citrinum it was above 100 µg/mL; in the data set with Escherichia coli it was 50 µg/mL (≈ 143 µM).

As to `Cc1ccc(NCc2ccc3oc(-c4ccccc4Cl)cc(=O)c3c2)cc1`, the inhibition in vivo at 20 mg/kg in the data set with Rattus norvegicus [1] is 52.7%; in the data set with Rattus norvegicus [2] it was 19.8%. The minimum inhibitory concentration (MIC) is above 100 µg/mL in the data set with Staphylococcus aureus, 50 µg/mL (≈ 133 µM) with Rhizopus arrhizus, above 100 µg/mL with Penicillium citrinum and above 100 µg/mL with Escherichia coli.

As for `COc1ccc(-c2cc(=O)c3cc(CN(C)C)ccc3o2)cc1`, the inhibition in vivo at 20 mg/kg in the data set on Rattus norvegicus [1] was 53.1%; in the data set on Rattus norvegicus [2], 36%. The MIC in the data set on Staphylococcus aureus was 50 µg/mL (≈ 162 µM); in the data set on Rhizopus arrhizus, 10 µg/mL (≈ 32.3 µM); with Penicillium citrinum it was 50 µg/mL (≈ 162 µM); with Escherichia coli it was 50 µg/mL (≈ 162 µM).

Take `COc1ccc(-c2cc(=O)c3cc(CN4CCOCC4)ccc3o2)cc1OC`: the Activity is listed as 0.1 with Rattus norvegicus [3], 53.61% with Mus musculus and 0.331 nmol in the data set with Rattus norvegicus [4]. For the same molecule, the inhibition in vivo at 20 mg/kg in the data set with Rattus norvegicus [1] came to 80.9%; with Rattus norvegicus [2] it was 61.8%. Moreover, the minimal inhibitory concentration (MIC) against Staphylococcus aureus, in the data set with Rhizopus arrhizus, in the data set with Penicillium citrinum and against Escherichia coli was 10 µg/mL (≈ 26.2 µM) in each case.

`COc1ccc(-c2cc(=O)c3cc(CNc4ccc(S(N)(=O)=O)cc4)ccc3o2)cc1OC`: the values for the inhibition in vivo at 20 mg/kg with Rattus norvegicus [1] and with Rattus norvegicus [2] were 60.5% and 27.1%, respectively. Moreover, the MIC in the data set with Staphylococcus aureus is 25 µg/mL (≈ 53.6 µM); in the data set with Rhizopus arrhizus, 10 µg/mL (≈ 21.4 µM); in the data set on Penicillium citrinum, 10 µg/mL (≈ 21.4 µM); in the data set on Escherichia coli it was 10 µg/mL (≈ 21.4 µM).

Regarding `COc1ccc(-c2cc(=O)c3cc(CN(C)C)ccc3o2)cc1OC`, the inhibition in vivo at 20 mg/kg in the data set with Rattus norvegicus [1] was found to be 51%; in the data set on Rattus norvegicus [2], 29.8%. Further, the MIC in the data set on Staphylococcus aureus stood at 25 µg/mL (≈ 73.7 µM); in the data set with Rhizopus arrhizus, 10 µg/mL (≈ 29.5 µM); against Penicillium citrinum, 50 µg/mL (≈ 147 µM); in the data set on Escherichia coli, 25 µg/mL (≈ 73.7 µM).
